{"source": "ChEMBL document CHEMBL1157083", "about": "“Characterization of tamulamides A and B, polyethers isolated from the marine dinoflagellate Karenia brevis” (J Nat Prod, 2010)", "key": {"[1]": {"experiment": "Displacement of [3H]PbTx-3 from rat brain synaptosome voltage-sensitive sodium channel site 5 after 1 hr by rapid filtration based scintillation counting", "assay_type": "tissue-based", "outline": "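Rat brain synaptosomes (0.1 mg protein/mL final) were incubated on ice for at least 1 h with about 1.5 nM [3H]-PbTx-3 and competitor (0 to 10 μM). Buffer was HEPES/choline chloride medium, pH 7.4, with 1 mg/mL BSA. Bound label was filtered and counted by scintillation. Apparent Ki came from one-site competition fits, with ≥3 experiments each run in duplicate or triplicate.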"}, "Gambusia affinis [2]": {"system": "Gambusia affinis", "experiment": "Toxicity in mosquito fish assessed as time required for mortality at 200 nM", "assay_type": "organism-based", "settings": "in vivo, 0.2 µM", "outline": "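Fish received 0.2 mL of test solution or an EtOH vehicle in tank water, giving 25-200 nM final. Five fish were used per concentration. Fish were watched for 24 h or until death. Time of death in minutes is given as mean ± S.E.M., compared by t-test.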"}, "Ovis aries [3]": {"system": "Ovis aries", "experiment": "Bronchoconstriction in sheep asthma model assessed as pulmonary airflow resistance at 10 pg/ml administered through aerosol for 20 breaths by pneumotachography relative to control", "assay_type": "functional"}, "Ovis aries [4]": {"system": "Ovis aries", "experiment": "Bronchoconstriction in sheep 1988 asthma model assessed as pulmonary airflow resistance at 10 pg/ml administered through aerosol for 20 breaths by pneumotachography relative to control", "assay_type": "functional"}, "Gambusia affinis [5]": {"system": "Gambusia affinis", "experiment": "Toxicity in mosquito fish at 25 to 200 nM up to 24 hrs", "assay_type": "organism-based", "settings": "in vivo, 0.2 µM", "outline": "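Fish each received 0.2 mL test solution or EtOH vehicle (0.2 mL), giving final water concentrations of 0, 25, 50, 100 or 200 nM. PbTx-2 positive control at 200 nM. Five fish per concentration. Monitored for 24 hours or until death; time of death as mean ± S.E.M., two-way Student's t-test.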"}, "Ovis aries [6]": {"system": "Ovis aries", "experiment": "Bronchoconstriction in sheep 2164 asthma model assessed as pulmonary airflow resistance at 10 pg/ml administered through aerosol for 20 breaths by pneumotachography relative to control", "assay_type": "functional"}, "Ovis aries [7]": {"system": "Ovis aries", "experiment": "Bronchoconstriction in sheep 2263 asthma model assessed as pulmonary airflow resistance at 10 pg/ml administered through aerosol for 20 breaths by pneumotachography relative to control", "assay_type": "functional"}, "Ovis aries [8]": {"system": "Ovis aries", "experiment": "Bronchoconstriction in sheep 2297 asthma model assessed as pulmonary airflow resistance at 10 pg/ml administered through aerosol for 20 breaths by pneumotachography relative to control", "assay_type": "functional"}}, "data": [{"smiles": "C=C(C=O)C[C@@H]1C[C@H](O)[C@]2(C)O[C@@H]3C[C@@H]4O[C@@H]5C[C@]6(C)O[C@]7(C)CC[C@@H]8O[C@@H]9C[C@]%10(C)O[C@@H]%11C(C)=CC(=O)O[C@H]%11C[C@H]%10O[C@H]9C[C@@H](C)[C@H]8O[C@H]7C[C@H]6O[C@@]5(C)C/C=C\\[C@H]4O[C@H]3C[C@H]2O1", "note": "[BREVETOXIN B]", "values": [{"measurement": "Ki", "setting": "[1]", "value": 1.2, "unit": "nM"}, {"measurement": "Activity", "setting": "Gambusia affinis [2]", "value": "Toxic"}, {"measurement": "Activity", "setting": "Ovis aries [3]", "value": 226, "unit": "%"}]}, {"smiles": "C=C(COC(=O)c1ccc2ccccc2c1)C[C@@H]1C[C@H](O)[C@]2(C)O[C@@H]3C[C@@H]4O[C@@H]5C[C@]6(C)O[C@]7(C)CC[C@@H]8O[C@@H]9C[C@]%10(C)O[C@@H]%11C(C)=CC(=O)O[C@H]%11C[C@H]%10O[C@H]9C[C@@H](C)[C@H]8O[C@H]7C[C@H]6O[C@@]5(C)C/C=C\\[C@H]4O[C@H]3C[C@H]2O1", "values": [{"measurement": "Activity", "setting": "Ovis aries [3]", "value": 0, "unit": "%"}]}, {"smiles": "C=C/C=C\\CC[C@H]1O[C@H]2CC[C@@]3(C)O[C@H]4[C@@H](O)C[C@@]5(C)O[C@@H](CC/C=C(C)/C(C)=C/C=O)[C@@H](C)C[C@H]5O[C@@H]4C[C@@H]3O[C@@H]2CC[C@@]1(C)O", "note": "[BREVENAL]", "values": [{"measurement": "Ki", "setting": "[1]", "value": 170, "unit": "nM"}, {"measurement": "Activity", "setting": "Ovis aries [3]", "value": 4, "unit": "%"}]}, {"smiles": "CC(=O)NC[C@@H]1O[C@@H]2C[C@]3(C)O[C@@H]4C=C[C@@H]5O[C@@H]6C=C[C@@H]7O[C@H](/C=C/C=C/C=O)C=C[C@H]7O[C@H]6C[C@H]5O[C@@]4(C)C[C@H]3O[C@H]2C[C@H]1O", "note": "[TAMULAMIDE A]", "values": [{"measurement": "Ki", "setting": "[1]", "value": 2500, "unit": "nM"}, {"measurement": "Activity", "setting": "Ovis aries [4]", "value": 39, "unit": "%"}, {"measurement": "Activity", "setting": "Gambusia affinis [5]", "value": "Non-toxic"}, {"measurement": "Activity", "setting": "Ovis aries [6]", "value": 43, "unit": "%"}, {"measurement": "Activity", "setting": "Ovis aries [7]", "value": 42, "unit": "%"}, {"measurement": "Activity", "setting": "Ovis aries [8]", "value": 34, "unit": "%"}]}, {"smiles": "CC(=O)NC[C@@H]1O[C@@H]2C[C@]3(C)O[C@@H]4C=C[C@@H]5O[C@@H]6C=C[C@@H]7O[C@H](/C=C/C=C/C=O)C=C[C@H]7O[C@H]6C[C@H]5O[C@H]4C[C@H]3O[C@H]2C[C@H]1O", "note": "[TAMULAMIDE B]", "values": [{"measurement": "Ki", "setting": "[1]", "value": 210, "unit": "nM"}, {"measurement": "Activity", "setting": "Ovis aries [4]", "value": 36, "unit": "%"}, {"measurement": "Activity", "setting": "Gambusia affinis [5]", "value": "Non-toxic"}, {"measurement": "Activity", "setting": "Ovis aries [6]", "value": 34, "unit": "%"}, {"measurement": "Activity", "setting": "Ovis aries [7]", "value": 37, "unit": "%"}, {"measurement": "Activity", "setting": "Ovis aries [8]", "value": 33, "unit": "%"}]}]}
